Measured values reported in ChEMBL document CHEMBL4043202, “Synthesis, pH dependent, plasma and enzymatic stability of bergenin prodrugs for potential use against rheumatoid arthritis” (Bioorg Med Chem, 2017).
≈ marks a conversion by molar mass, not a printed value.

Legend:
[1] = Partition coefficient, log P of the compound; type: physicochemical; conditions: octanol/water
Method in brief: (§1)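 Miniaturised shake-flask method: water/n-octanol for log P and PBS pH 7.4/n-octanol for log D, at 25 °C. Tubes were shaken overnight at 500 rpm and centrifuged at 16000 RCF for 20 min to separate the phases. Compound in each phase was quantified by reversed-phase C18 HPLC with the column at 37 °C. Run in triplicate.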

[2] = Solubility in water; type: physicochemical
[3] = Stability in pH 4.0 phosphate buffer assessed as compound remaining level at […] incubated for 24 hrs at 37 degC by HPLC method; type: physicochemical; conditions: for remaining at 24 h: pH 4.0 phosphate buffer, pH 4, read-out: Stability
[4] = Partition coefficient, log P of the compound in water/n-octanol at 25 degC by HPLC method; conditions: pH 7.4
[5] = Stability in pH 1.2 SGF assessed as compound remaining level at 120 mg/mL incubated for 24 hrs at 37 degC by HPLC method
Method in brief: (§2)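 SGF (pH 1.2) and SIF (pH 6.8) were prepared per USP 2000. Compound was incubated at 37 °C and sampled at 0 and 24 h. Samples were quenched with ice-cold acetonitrile and centrifuged. Prodrug and bergenin were measured by compound-specific isocratic RP-C8 HPLC-UV. Each analysis in triplicate.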

[6] = Stability in pH 6.8 SIF assessed as compound remaining level at 120 mg/mL incubated for 24 hrs at 37 degC by HPLC method; method in brief: as §2
[7] = Distribution coefficient, log D of the compound in PBS/n-octanol at pH 7.4 at 25 degC by HPLC method; type: physicochemical; method in brief: as §1
[8] = Partition coefficient, log P of the compound in water/n-octanol at pH 7.4 at 25 degC by HPLC method; type: physicochemical; method in brief: as §1
[9] = Solubility in pH 5.0 buffer; type: physicochemical
[10] = Solubility in pH 3.0 buffer; type: physicochemical
Tumor necrosis factor = Tumor necrosis factor (Homo sapiens, UniProt P01375); test: Inhibition of TNFalpha (unknown origin)
Tumor necrosis factor, sequence (P01375 whole entry): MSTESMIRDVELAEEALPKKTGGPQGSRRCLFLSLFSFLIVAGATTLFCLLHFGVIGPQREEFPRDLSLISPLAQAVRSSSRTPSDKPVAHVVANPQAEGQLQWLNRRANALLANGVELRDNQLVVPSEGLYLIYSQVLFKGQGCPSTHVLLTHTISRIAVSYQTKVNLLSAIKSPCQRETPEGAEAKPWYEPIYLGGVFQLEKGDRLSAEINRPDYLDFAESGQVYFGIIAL

[11] = Solubility in pH 1.0 buffer; type: physicochemical
Interleukin-6 = Interleukin-6 (Homo sapiens, UniProt P05231); test: Inhibition of IL6 (unknown origin)
Interleukin-6, sequence (P05231 whole entry): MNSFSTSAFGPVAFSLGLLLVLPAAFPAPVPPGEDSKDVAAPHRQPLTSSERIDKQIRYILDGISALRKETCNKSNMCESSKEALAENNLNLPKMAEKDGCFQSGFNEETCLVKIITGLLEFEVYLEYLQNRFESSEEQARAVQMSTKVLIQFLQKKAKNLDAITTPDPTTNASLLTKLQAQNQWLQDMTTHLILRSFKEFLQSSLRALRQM

| Compound | remaining at 24 h [3] | Stability [5] | Stability [6] | logD [7] | logP [8] | also measured |
| --- | --- | --- | --- | --- | --- | --- |
| Nc1ncn([C@@H]2O[C@H](CO)[C@@H](O)[C@H]2O)c(=O)n1 [AZACITIDINE] |  |  |  |  |  | logP [1]: -3.1; solubility [2]: 89000 µg/mL (≈ 364 mM) |
| COc1c(OCc2ccccc2)cc2c(c1OCc1ccccc1)[C@@H]1O[C@H](CO)[C@@H](O)[C@H](O)[C@H]1OC2=O | 52.4% | 68.8% | 90.5% | 1.98 |  | logP [4]: 1.965 |
| COc1c(OC(=O)c2ccc(C(C)(C)C)cc2)cc2c(c1OC(=O)c1ccc(C(C)(C)C)cc1)[C@@H]1O[C@H](COC(=O)c3ccc(C(C)(C)C)cc3)[C@@H](O)[C@H](O)[C@H]1OC2=O | 95% | 106% | 93.5% | 0.552 | 0.599 |  |
| CCCCCCCC(=O)OC[C@H]1O[C@H]2c3c(cc(OC(=O)CCCCCCC)c(OC)c3OC(=O)CCCCCCC)C(=O)O[C@@H]2[C@@H](OC(=O)CCCCCCC)[C@@H]1OC(=O)CCCCCCC |  |  |  | 6.11 | 6.011 |  |
| COc1c(O)cc2c(c1O)[C@@H]1O[C@H](CO)[C@@H](O)[C@H](O)[C@H]1OC2=O [BERGENIN] | 102% | 111% | 101% | -0.947 | -0.555 | solubility [9]: 1220 µg/mL (≈ 3.72 mM); logP [1]: -1.06; solubility [10]: 1080 µg/mL (≈ 3.29 mM); IC50 (Tumor necrosis factor): 12.5 µM; solubility [11]: 1290 µg/mL (≈ 3.93 mM); IC50 (Interleukin-6): 0.208 µM; solubility [2]: > 1000 µg/mL |
| CCCOc1cc2c(c(OCCC)c1OC)[C@@H]1O[C@H](CO)[C@@H](O)[C@H](O)[C@H]1OC2=O |  |  |  | 1.51 | 1.655 |  |
| COc1c(OC(=O)c2ccccc2C)cc2c(c1OC(=O)c1ccccc1C)[C@@H]1O[C@H](COC(=O)c3ccccc3C)[C@@H](OC(=O)c3ccccc3C)[C@H](O)[C@H]1OC2=O |  |  |  | 1.61 | 1.751 |  |
| COc1c(OC(C)=O)cc2c(c1O)[C@@H]1O[C@H](COC(C)=O)[C@@H](O)[C@H](O)[C@H]1OC2=O |  |  |  | -1.06 | -0.494 |  |
| COc1c(OC(=O)c2c(F)cccc2F)cc2c(c1O)[C@@H]1O[C@H](COC(=O)c3c(F)cccc3F)[C@@H](O)[C@H](O)[C@H]1OC2=O |  |  |  | 1.86 | 1.801 |  |
| COc1c(OC(=O)CC(C)C)cc2c(c1OC(=O)CC(C)C)[C@@H]1O[C@H](COC(=O)CC(C)C)[C@@H](OC(=O)CC(C)C)[C@H](OC(=O)CC(C)C)[C@H]1OC2=O |  |  |  | 6.45 | 6.358 |  |
| COc1c(OC(=O)c2ccc(C(C)(C)C)cc2)cc2c(c1OC(=O)c1ccc(C(C)(C)C)cc1)[C@@H]1O[C@H](COC(=O)c3ccc(C(C)(C)C)cc3)[C@@H](OC(=O)c3ccc(C(C)(C)C)cc3)[C@H](OC(=O)c3ccc(C(C)(C)C)cc3)[C@H]1OC2=O | 104% | 109% | 86.1% | 0.162 | 0.771 |  |
| COc1c(OC(=O)c2c(Cl)cc(Cl)cc2Cl)cc2c(c1O)[C@@H]1O[C@H](COC(=O)c3c(Cl)cc(Cl)cc3Cl)[C@@H](O)[C@H](O)[C@H]1OC2=O | 76% | 86.5% | 87.5% | 3.89 | 3.693 |  |
| COc1c(OC(C)=O)cc2c(c1OC(C)=O)[C@@H]1O[C@H](COC(C)=O)[C@@H](OC(C)=O)[C@H](OC(C)=O)[C@H]1OC2=O [BERGENIN PENTAACETATE] | 119% | 99.1% | 100% | 0.516 | 1.155 |  |
| COc1c(OC(=O)c2ccccc2)cc2c(c1OC(=O)c1ccccc1)[C@@H]1O[C@H](COC(=O)c3ccccc3)[C@@H](O)[C@H](O)[C@H]1OC2=O |  |  |  | 1.77 | 2.553 |  |
| COc1c(O)cc2c(c1O)[C@@H]1O[C@H](COC(=O)c3ccc([N+](=O)[O-])cc3)[C@@H](O)[C@H](O)[C@H]1OC2=O |  |  |  | 1.53 | 1.563 |  |
| COc1c(OC(C)=O)cc2c(c1OC(C)=O)[C@@H]1O[C@H](COC(C)=O)[C@@H](OC(C)=O)[C@H](O)[C@H]1OC2=O |  | 92.3% | 41.8% | 0.429 | 1.181 | Stability ([3]; buffer, pH 4, 24 h): 122.03% |
| CCCCOc1cc2c(c(OCCCC)c1OC)[C@@H]1O[C@H](CO)[C@@H](O)[C@H](O)[C@H]1OC2=O |  |  |  | 2.83 |  | logP [4]: 2.495 |
| COc1c(OC(=O)c2ccc([N+](=O)[O-])cc2)cc2c(c1O)[C@@H]1O[C@H](COC(=O)c3ccc([N+](=O)[O-])cc3)[C@@H](O)[C@H](O)[C@H]1OC2=O | 45% | 91.6% | 59.5% | 2.65 | 2.508 |  |
| CCCCCC(=O)OC[C@H]1O[C@H]2c3c(cc(OC(=O)CCCCC)c(OC)c3OC(=O)CCCCC)C(=O)O[C@@H]2[C@@H](OC(=O)CCCCC)[C@@H]1OC(=O)CCCCC |  |  |  | 6.06 | 5.967 |  |
